Results of several laboratories.
Compare with care: the assays were run in different laboratories.
Target: Serine/threonine-protein kinase PLK2 (PLK2, Homo sapiens, UniProt Q9NYY3)

The remaining binding of COc1cnc(Nc2cccc(S(N)(=O)=O)c2)nc1N1CCN(c2ccccc2)C(=O)C1 is reported as 80% (binding; competition with immobilised ligand; 1 µM).
With CS(=O)(=O)NCC[C@H](NC(=O)c1cncc2c1cnn2-c1ccc(F)cc1)c1ccnc(S(C)(=O)=O)c1 the remaining binding was 100% (cell-free assay; competition with immobilised ligand; 1 µM).
CN(C)c1ncc(F)c(-c2cnn3ncccc23)n1 has a remaining binding of 78% (binding; 1 µM).
With O=C(NCCCN1CCOCC1)c1ccc(Nc2ncc(Cl)c(-c3ccc(Cl)s3)n2)cc1 the remaining binding was 5.9% (binding; competition with immobilised ligand; 1 µM).
CNC(=O)[C@@H]1CC[C@@H](n2c(-c3ccc4cnccc4c3)nc3ccc(C(=O)NCc4cccc(C(N)=O)c4)cc32)C1 has a remaining binding of 96% (binding; competition with immobilised ligand; 1 µM).
CCN1CCN(Cc2ccc(C(=O)Nc3ccc(C)c(Oc4ccc5c(c4)CC(=O)N5)c3)cc2C(F)(F)F)CC1 has a remaining binding of 66% (binding; competition with immobilised ligand; 1 µM).
With F[C@@H]1CCN(c2nccc(-c3cnn4ncccc34)n2)C1 the remaining binding was 100% (binding; 1 µM).
With CNC(=O)Nc1ccc2c(c1)CC[C@@]21OC(=O)N(CC(=O)N(Cc2ccc(F)cc2)[C@@H](C)C(F)(F)F)C1=O the remaining binding was 91% (cell-free assay; competition with immobilised ligand; 1 µM).
The remaining binding of FC(F)(F)Oc1cccc(-c2cnc3ccc(-c4ccncc4)nn23)c1 is reported as 77% (cell-free assay; competition with immobilised ligand; 5 µM).
With C[C@H]1CCN(c2nccc(-c3cnn4ncccc34)n2)C1 the remaining binding was 91% (binding; 1 µM).
For O=C(NCC1CCOCC1)c1n[nH]cc1NC(=O)c1c(F)cccc1F, the remaining binding was 96% (binding; competition with immobilised ligand; 1 µM).
FC(F)(F)c1ccc2c(c1)nc(-c1cccnc1)n2C1CC1 has a remaining binding of 94% (cell-free assay; competition with immobilised ligand; 1 µM).
The remaining binding of COc1ccnn2ncc(-c3ccnc(N(C)C)n3)c12 is reported as 93% (binding; 1 µM).
CCS(=O)(=O)c1cc2cc(C[C@@](O)(CC(C)(C)c3ccc(F)cc3C(N)=O)C(F)(F)F)[nH]c2cn1 has a remaining binding of 100% (cell-free assay; competition with immobilised ligand; 1 µM).
With O=C(c1ccc(Nc2nccc(-c3cc4ccccc4s3)n2)cc1)N1CCC(N2CCCC2)CC1 the remaining binding was 96% (binding; competition with immobilised ligand; 1 µM).
With N[C@H]1CCN(c2nccc(-c3cnn4ncccc34)n2)C1 the remaining binding was 71% (binding; 1 µM).
With C[C@@H]1CN(c2cc(-c3n[nH]c4ccc(OC5(C)CC5)cc34)ncn2)C[C@H](C)O1 the remaining binding was 76% (cell-free assay; competition with immobilised ligand; 0.1 µM).
CC1CCCN1c1nccc(-c2cnn3ncccc23)n1 (centres unmarked) gave a remaining binding of 100% (binding; 1 µM).
CN(C)CC#Cc1ccc(OCCCc2sc(N3CCc4cccc(C(=O)Nc5nc6ccccc6s5)c4C3)nc2C(=O)O)c(F)c1 gave a remaining binding of 94% (cell-free assay; competition with immobilised ligand; 1 µM).
Cc1cnc(Nc2ccc(C(=O)N3CCC(N4CCCC4)CC3)cc2)nc1-c1cc2ccccc2s1 gave a remaining binding of 52% (binding; competition with immobilised ligand; 1 µM).
